# Bioassay records from PubChem.
# Compounds with a hit are over-represented: about 1.4% of the library has one in this group of screens.
# CCR6 antagonist = CCR6 (human) receptor antagonism | P51684 | CHO-K1 CCR6 PathHunter beta-arrestin, luminescence, CCL20-stimulated | inhibition, % at 20 µM | 340,000 tested, 0.49% active;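 active means compounds whose inhibition of the agonist-driven luminescence signal at 20 µM reaches about 50%, limit read from the data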;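 further: cells stimulated with CCL20 at 14 nM final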
# CXCR6 block = CXCR6 (human) receptor inhibition; O00574; CHO-K1 PathHunter CXCR6 beta-arrestin, luminescence; inhibition, % at 20 µM; 360,000 tested, 0.36% active; AID 602244; in the data active means inhibition above about 34%, passing the limit was not always enough;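 further: antagonist mode with CXCL16 agonist at 10 nM final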
# APOBEC3A inh = inhibitors of human APOBEC3A DNA deaminase; P31941; recombinant A3A, FAM/TAMRA ssDNA deamination fluorescence; inhibition, % at 20 µM; 330,000 tested, 0.41% active;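 active means at least 40% inhibition at 20 µM here, with at most 30% in a related deaminase screen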
# Target sequence (P31941 whole entry, looked up): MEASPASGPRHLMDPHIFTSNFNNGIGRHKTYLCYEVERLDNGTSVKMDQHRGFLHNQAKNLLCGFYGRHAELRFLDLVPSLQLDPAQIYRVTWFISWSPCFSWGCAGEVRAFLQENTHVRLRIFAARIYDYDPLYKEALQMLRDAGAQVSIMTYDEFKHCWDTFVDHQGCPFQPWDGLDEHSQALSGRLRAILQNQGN
# APJ agonist = agonists of human APJ apelin receptor; activation, % at 20 µM; P35414; 330,000 tested, 0.11% active; CHO-K1 APJ PathHunter beta-arrestin, luminescence; 0% DMSO wells, 100% apelin; AID 2520;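 active means activation more than six SD over the plate average, tested at 20 µM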
#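 Incubation: overnight seeding, 90 min compound at 25 °C, 1 h detection; test system: PathHunter CHO-K1 APJ (AGTRL-1) beta-arrestin reporter cells; amount: 1000 cells/well; doses: one dose, 20 µM compound, 1% DMSO; measured by: beta-gal luminescence; measure: agonist-driven arrestin binding to APJ; benchmarks: negative DMSO alone, positive Apelin-13 at 10 nM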
# APOBEC3G inh = inhibitors of human APOBEC3G DNA deaminase; recombinant A3G, ssDNA deamination FAM/TAMRA fluorescence; Q9HC16; inhibition, % at 20 µM; 330,000 tested, 0.28% active;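 active means inhibition of at least 40% at 20 µM, with no more than 30% in the related APOBEC3A deaminase screen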
# Target sequence (Q9HC16 whole entry, looked up): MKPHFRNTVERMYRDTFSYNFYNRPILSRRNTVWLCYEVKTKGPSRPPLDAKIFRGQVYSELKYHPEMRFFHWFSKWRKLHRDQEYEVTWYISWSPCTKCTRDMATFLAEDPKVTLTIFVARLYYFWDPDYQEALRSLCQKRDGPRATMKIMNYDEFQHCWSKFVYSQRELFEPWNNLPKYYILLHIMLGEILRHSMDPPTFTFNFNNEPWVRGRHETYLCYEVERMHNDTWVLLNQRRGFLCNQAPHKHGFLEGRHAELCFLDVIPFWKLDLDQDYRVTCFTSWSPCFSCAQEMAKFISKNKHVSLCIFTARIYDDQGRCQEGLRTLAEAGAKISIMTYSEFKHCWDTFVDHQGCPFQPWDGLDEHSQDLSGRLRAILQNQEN
# APJ antag = blocks the human apelin receptor APJ. CHO-K1 APJ beta-arrestin complementation, luminescence. P35414. inhibition, % at 20 µM. 330,000 tested, 0.32% active;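 active means inhibition above about 40% at 20 µM, limit read from the data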;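 further: cells challenged with 10 nM apelin-13 agonist together with compound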
# APJ antag conf = APJ receptor antagonism confirmation | shares compounds with APJ antag | APJ beta-arrestin recruitment, luminescence, antagonist mode | inhibition, % at 20 µM | 950 tested, 66% active | AID 2766; in the data active means inhibition above about 50%
# A number is an active result; n = inactive; x = not tested or not shown.
SMILES,CCR6 antagonist,CXCR6 block,APOBEC3A inh,APJ agonist,APOBEC3G inh,APJ antag,APJ antag conf
CC[n+]1c(C)sc2c3ccsc3ccc21,n,n,n,n,n,n,x
CC(C)(C)c1cc(CCC(=O)NNC(=S)NC(=O)c2ccccc2)cc(C(C)(C)C)c1O,58,58,n,n,n,51,135
COc1ccc(NC(=O)/C(Cl)=C(/Cl)S(=O)Cc2ccc(Cl)cc2)cn1 (stereo unspecified),100,100,n,n,n,83,105
O=C(CN1CCC(NC(=O)C2CC2)CC1)Nc1cccc(F)c1,n,n,n,n,n,n,x
Cn1nnnc1SCc1ccc(C(=O)Nc2ccccc2F)cc1,n,n,n,n,n,n,x
Cc1ccccc1S(=O)(=O)NCC1CCCO1 (stereo unspecified),n,n,n,n,n,n,x
CCCCc1c(O)c2ccccc2n(CCCC)c1=O,n,n,n,n,n,n,x
Cc1cc(=O)oc2c(C)c(OC(C)C(=O)N3CC[C@@]4(O)CCCC[C@H]4C3)ccc12 (stereo partly specified),n,n,n,n,n,n,x
Cc1cccc(NC(=O)CN2C(=O)S/C(=C\c3ccc(-c4cccc(C(=O)O)c4C)o3)C2=O)c1,n,x,n,n,n,n,x
O=C(NN1C(=O)NC2(CCCCC2)C1=O)c1ccc(-c2ccc([N+](=O)[O-])cc2)o1,n,n,n,n,n,n,x
CN(CC(=O)N1CCCCCC1)S(=O)(=O)c1ccc(Br)s1,n,x,n,n,n,n,x
CC1CC(=O)Nc2ccccc2N1S(=O)(=O)c1ccccc1 (stereo unspecified),n,n,n,n,n,60,n
COc1ccc(/C=C/C(=O)NC(=S)Nc2cc([N+](=O)[O-])ccc2O)cc1OC,n,n,n,n,n,42,60
CC(=O)Nc1ccc(NC(=O)C(C)Oc2ccc(C)nc2[N+](=O)[O-])cc1 (stereo unspecified),n,n,n,n,n,n,x
O=c1cc2oc3cc(O)c(O)cc3c(-c3ccccc3[N+](=O)[O-])c-2cc1O,78,58,n,n,n,61,105
Cc1cccc(N2N=C(C(=O)O)CCC2=O)c1,n,n,n,n,n,n,x
COC(=O)c1[nH]c(=O)c2ccccc2c1O,68,n,n,n,n,43,n
Cc1ccnc(NS(=O)(=O)c2ccc(NC(=O)C3CCCCC3)cc2)n1,n,n,n,n,n,n,x
COc1ccc([N+](=O)[O-])cc1NC(=S)NC(C)=O,n,n,n,n,n,n,x
O=C(c1ccc(F)cc1)N1CCOCC1,n,n,n,n,n,n,x
Cc1cc(C)n(CCc2nc(-c3ccco3)cs2)n1,n,n,n,n,n,56,n
C=CCn1c(-c2c[nH]c3ccccc23)n[nH]c1=S,n,n,n,n,n,n,x
COC(=O)CCCC1=CC2=CC(=O)C(C)(OC(=O)c3cccs3)C(=O)C2=CN1C1CC1 (stereo unspecified),n,n,n,n,n,n,x
O=C(CCC(=O)Nc1ccc(Br)cc1)N/N=C/c1cc([N+](=O)[O-])ccc1O,65,n,n,n,n,42,n
CCOC(=O)CN1C(=O)N[C@@H](c2cccc(F)c2)C(C(=O)OC)=C1C,n,n,n,n,n,n,x
SMILES,CCR6 antagonist,CXCR6 block,APOBEC3A inh,APJ agonist,APOBEC3G inh,APJ antag,APJ antag conf
CCOc1cc(/C=C2\CCC/C(=C\c3cc(Cl)c(O)c(OCC)c3)C2=O)cc(Cl)c1O,51,60,n,n,n,58,111
O=C(O)c1ccccc1N=Nc1c(O)[nH]c2ccc([N+](=O)[O-])cc12,n,n,n,n,n,42,53
Cc1cccc(CSc2nnc3c(n2)[nH]c2ccccc23)c1,n,n,n,n,n,n,x
COc1ccccc1CNC(=O)c1ccc2ccccc2n1,n,n,n,n,n,n,x
COc1ccc(CCC(=O)N/N=C(\C)c2ccc3c(c2)OCO3)cc1,n,n,n,n,n,n,x
S=c1nc(-c2ccc(Cl)cc2)[nH][nH]1,n,n,n,n,n,n,x
Cc1ccccc1NC(=O)NCCCN1CCN(C2CCCCC2)CC1,n,n,n,n,n,n,x
Cc1cc(C)nc(NNS(=O)(=O)c2c(F)cc(F)cc2Br)n1,n,n,n,n,n,67,114
COc1cccc(NC(=S)N/N=C2\CC3CCC2(C)C3(C)C)c1 (stereo unspecified),55,n,n,n,n,41,79
O=C(CNc1ccccc1C(=O)O)c1ccccc1,79,68,n,n,n,41,149
ON1C(c2ccccc2C(F)(F)F)N(O)[C@H]2CCCC[C@H]21 (stereo partly specified),n,n,n,n,n,40,n
CCOC(=O)c1cnc(Nc2nc3ccccc3o2)nc1CSC(=S)N(CC)CC,n,n,n,n,n,46,n
NCC(=O)NCC(=O)NC[C@H]1O[C@@H](n2cnc3c(N)ncnc32)[C@H](O)[C@@H]1O,n,n,n,x,n,x,x
COC(=O)c1ccc(N2NC(=O)/C(=C/c3cc(OC)c(O)c(OC)c3)C2=O)cc1,n,n,n,n,n,45,n
CCN(c1ccccc1)S(=O)(=O)c1ccc(OC)c(NC(=O)CN2C(=O)NC(C)(C)C2=O)c1,n,n,n,n,n,n,x
COc1ccc(Cl)cc1C(=O)NNC(=S)NC(=O)c1ccc(F)c(F)c1,n,n,n,n,n,40,n
CCN1/C(=C/c2ccc3cc(C)ccc3[n+]2CC)Sc2ccc3sccc3c21,n,n,n,n,n,40,56
COc1cc(S(=O)(=O)NC(Cc2c[nH]c3ccccc23)C(=O)O)ccc1NC(C)=O (stereo unspecified),n,n,n,n,n,n,x
CCN1C(=O)C(=Cc2cccc(OC)c2Oc2ccc([N+](=O)[O-])cc2[N+](=O)[O-])SC1=S,60,42,n,n,n,50,71
COc1ccc(OCC(=O)Nc2ccncc2)cc1,n,n,n,n,n,n,x
COc1ccc(Cn2nnnc2C(c2cc(OC)ccc2OC)N2CCC(C(N)=O)CC2)cc1 (stereo unspecified),n,n,n,n,n,43,n
CCOC(=O)C1(Cc2ccccc2C)CCCN(C(=O)c2ccc(C(C)=O)s2)C1 (stereo unspecified),x,n,x,x,x,x,x
CSC(=NCc1ccco1)NC#N,n,n,n,n,n,44,n
O=C(CN1C(=O)c2ccccc2C1=O)NCC(=O)OCC(=O)c1cccc([N+](=O)[O-])c1,n,n,n,n,n,70,103
COC(=O)C(CC(C)C)NC(=O)C(Cc1ccccc1)NC(=O)C1CCCN1C(=O)OC(C)(C)C (stereo unspecified),52,n,n,n,n,48,n
